From PMC9016771 (ACS chemical neuroscience, 2021)
Where two headings read alike, the source gives them in different places.

Legend:
hCB2 = hCB2 (Homo sapiens, UniProt P34972); experiment: Radioligand binding; details: hCB2-HEK membranes
rCB1 = rCB1 (Rattus norvegicus, UniProt P20272); experiment: Radioligand binding; details: for Ki: cis photoisomer (irradiated with 366 nm UV light), rat brain membranes, 0.6 nM [3H]CP55940; for CB1 trans/cis ratio: ratio Ki(trans)/Ki(cis) at CB1
[1] = format: physicochemical; details: for cis form at photostationary state: UV light at 366 nm, quantified by HPLC
Procedure, shortened: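 Photostationary states measured by UV/vis spectroscopy in 10 mm path cuvettes. Cis form produced by 366 nm irradiation; trans form by 454 nm blue light. HPLC chromatograms track isomer distribution at each stationary state. Repeated switching cycles check for photofatigue. Thermal stability of the cis form followed over >3 h in buffer pH 7.4 at 37 °C.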

hCB1 = hCB1 (Homo sapiens, UniProt P21554); format: cell-based
Procedure, shortened: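 CHO-K1 cells express hCB1 coupled through Gαq16, so receptor activation gives intracellular calcium mobilization. Calcium flux is monitored with calcium-5 fluorescent dye on an automated fluorescence plate reader. Antagonist apparent affinity (Ke) is derived from the functional response.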

rCB1, sequence (P20272 whole entry): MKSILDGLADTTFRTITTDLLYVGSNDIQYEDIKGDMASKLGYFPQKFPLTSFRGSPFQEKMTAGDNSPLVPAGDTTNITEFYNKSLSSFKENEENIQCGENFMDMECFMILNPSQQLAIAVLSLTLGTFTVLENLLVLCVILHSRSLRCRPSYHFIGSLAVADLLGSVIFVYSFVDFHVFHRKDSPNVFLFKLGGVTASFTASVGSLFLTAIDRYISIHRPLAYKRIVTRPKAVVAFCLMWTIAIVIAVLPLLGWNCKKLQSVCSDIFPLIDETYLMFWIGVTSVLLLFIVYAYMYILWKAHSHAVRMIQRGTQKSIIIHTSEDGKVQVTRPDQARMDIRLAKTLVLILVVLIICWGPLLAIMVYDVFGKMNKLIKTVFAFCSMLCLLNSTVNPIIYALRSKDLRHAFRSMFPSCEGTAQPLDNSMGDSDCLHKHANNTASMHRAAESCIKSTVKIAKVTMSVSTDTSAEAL
hCB2, sequence (P34972 whole entry): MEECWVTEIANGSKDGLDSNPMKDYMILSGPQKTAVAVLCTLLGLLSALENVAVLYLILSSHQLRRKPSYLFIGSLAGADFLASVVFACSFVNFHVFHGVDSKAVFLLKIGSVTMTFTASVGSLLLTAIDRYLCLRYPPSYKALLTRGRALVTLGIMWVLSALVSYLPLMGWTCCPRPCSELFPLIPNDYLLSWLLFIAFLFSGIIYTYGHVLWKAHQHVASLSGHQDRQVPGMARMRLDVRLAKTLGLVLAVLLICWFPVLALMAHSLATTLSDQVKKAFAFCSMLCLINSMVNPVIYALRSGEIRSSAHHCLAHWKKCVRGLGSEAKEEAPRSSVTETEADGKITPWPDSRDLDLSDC
hCB1, sequence (P21554 whole entry): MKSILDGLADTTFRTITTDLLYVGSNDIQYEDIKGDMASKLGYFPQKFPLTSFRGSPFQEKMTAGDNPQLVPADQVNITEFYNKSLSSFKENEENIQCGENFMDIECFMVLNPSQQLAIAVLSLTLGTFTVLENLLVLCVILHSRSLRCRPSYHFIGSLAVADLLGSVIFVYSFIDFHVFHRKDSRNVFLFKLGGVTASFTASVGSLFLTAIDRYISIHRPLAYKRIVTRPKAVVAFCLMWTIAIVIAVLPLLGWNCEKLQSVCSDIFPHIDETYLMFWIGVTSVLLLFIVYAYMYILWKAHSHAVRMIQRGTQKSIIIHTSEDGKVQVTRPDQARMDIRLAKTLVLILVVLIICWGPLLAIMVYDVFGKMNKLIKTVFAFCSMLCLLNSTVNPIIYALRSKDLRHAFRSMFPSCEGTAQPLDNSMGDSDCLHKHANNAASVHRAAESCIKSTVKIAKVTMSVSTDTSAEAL

| SMILES | [3H]CP55950 displ at 10 μM (CB2) (hCB2; cis photoisomer (366 nm)) [%] | [3H]CP55950 displ at 10 μM (CB2) (hCB2; trans photoisomer (454 nm)) [%] | Ki (rCB1; CB1 (Ki ± SD)) [nM] | CB1 trans/cis ratio (rCB1) | Ki (rCB1; read-out: CB1 (Ki ± SD)) [nM] | cis form at photostationary state [1] | reversal in the photoconversion ([1]; after being stored in the dark for 2 h) [%] | Kb (hCB1) [nM] | thermal stability ([1]; buffer pH 7.4, 37 °C) [h] | [3H]CP55950 displ at 10 μM (CB2) (hCB2; reference compound, no photoisomer) [%] |
| --- | --- | --- | --- | --- | --- | --- | --- | --- | --- | --- |
| Cc1c(/N=N/c2ccccc2)nn(-c2ccc(Cl)cc2Cl)c1-c1ccc(Cl)cc1 [14a, 5-(4-Chlorophenyl)-1-(2,4-dichlorophenyl)-4-methyl-3-[(E)-2-phenyldiazen-1-yl]-1H-pyrazole] | 21 | <10 | 249 ± 155 | 2.16 | – | – | – | – | – | – |
| Cc1c(C(=O)NCc2cccc(/N=N/c3ccccc3)c2)nn(-c2ccc(Cl)cc2Cl)c1-c1ccc(Cl)cc1 [16b, 5-(4-Chlorophenyl)-1-(2,4-dichlorophenyl)-4-methyl-N-((3-[(1E)-2-phenyldiazen-1-yl]phenyl)methyl)pyrazole-3-carboxamide] | <10 | 14 | – | 1.23 | 311 ± 196 | – | – | – | – | – |
| Cc1c(C(=O)NN2CCCCC2)nn(-c2ccc(Cl)cc2Cl)c1/N=N/c1ccc(Cl)cc1Cl [9c, 1-(2,4-Dichlorophenyl)-5-[(E)-2-(2,4-dichlorophenyl)diazen-1-yl]-4-methyl-N-(piperidin-1-yl)-1H-pyrazole-3-carboxamide] | 55 | 62 | 358 ± 62 | 1.11 | – | approximately 50% | 45 | – | – | – |
| Cc1cccc(/N=N/c2c(C)c(C(=O)NN3CCCCC3)nn2-c2ccc(Cl)cc2Cl)c1 [9e, 1-(2,4-Dichlorophenyl)-4-methyl-5-[(1E)-2-(3-methylphenyl)diazen-1-yl]-N-(piperidin-1-yl)-1H-pyrazole-3-carboxamide] | 46 | 65 | 679 ± 160 | 0.60 | – | – | – | – | – | – |
| Cc1c(C(=O)NCc2ccccc2/N=N/c2ccccc2)nn(-c2ccc(Cl)cc2Cl)c1-c1ccc(Cl)cc1 [16c, 5-(4-Chlorophenyl)-1-(2,4-dichlorophenyl)-4-methyl-N-((2-[(1E)-2-phenyldiazen-1-yl]phenyl)methyl)-1H-pyrazole-3-carboxamide] | 14 | 46 | – | 1.58 | 142 ± 28 | – | – | – | – | – |
| Cc1c(C(=O)NN2CCCCC2)nn(-c2ccc(Cl)cc2Cl)c1/N=N/c1ccccc1 [9a, 1-(2,4-Dichlorophenyl)-4-methyl-5-[(E)-2-phenyldiazen-1-yl]-N-(piperidin-1-yl)-1H-pyrazole-3-carboxamide] | 14 | 51 | 461 ± 337 | 1.0 | – | – | – | – | – | – |
| Cc1c(C(=O)NN2CCCCC2)nn(-c2ccc(Cl)cc2Cl)c1/N=N/c1cccc(Cl)c1Cl [9b, 1-(2,4-Dichlorophenyl)-4-methyl-5-[(E)-2-(2,3-dichlorophenyl)diazen-1-yl]-N-(piperidin-1-yl)-1H-pyrazole-3-carboxamide] | 61 | 81 | 716 ± 26 | 0.83 | – | approximately 50% | – | – | – | – |
| Cc1ccccc1/N=N/c1c(C)c(C(=O)NN2CCCCC2)nn1-c1ccc(Cl)cc1Cl [9d, 1-(2,4-Dichlorophenyl)-4-methyl-5-[(1E)-2-(2-methylphenyl)diazen-1-yl]-N-(piperidin-1-yl)pyrazole-3-carboxamide] | 45 | 68 | 384 ± 40 | 0.76 | – | – | – | – | – | – |
| Cc1c(C(=O)NCc2ccc(/N=N/c3ccccc3)cc2)nn(-c2ccc(Cl)cc2Cl)c1-c1ccc(Cl)cc1 [16a, 5-(4-Chlorophenyl)-1-(2,4-dichlorophenyl)-4-methyl-N-((4-[(1E)-2-phenyldiazen-1-yl]phenyl)methyl)-1H-pyrazole-3-carboxamide] | <10 | <10 | 29 ± 2.8 | – | – | – | – | ~85.3 | > 3 | – |
| Cc1c(C(=O)NCc2ccc(/N=N/c3ccc4c(c3)COC4)cc2)nn(-c2ccc(Cl)cc2Cl)c1-c1ccc(Cl)cc1 [16d, 5-(4-Chlorophenyl)-1-(2,4-dichlorophenyl)-N-((4-[(1E)-2-(1,3-dihydro-2-benzofuran-5-yl)diazen-1-yl]phenyl)methyl)-4-methyl-1H-pyrazole-3-carboxamide] | <10 | 32 | 221 ± 109 | 2.72 | – | – | – | – | – | – |
| Cc1c(/N=N/c2cccc(Cl)c2Cl)nn(-c2ccc(Cl)cc2Cl)c1-c1ccc(Cl)cc1 [14b, 5-(4-Chlorophenyl)-1-(2,4-dichlorophenyl)-3-[(E)-2-(2,3-dichlorophenyl)diazen-1-yl]-4-methyl-1H-pyrazole] | 60 | 31 | 195 ± 63 | – | – | approximately 50% | – | – | – | – |
| Cc1c(C(=O)NN2CCCCC2)nn(-c2ccc(Cl)cc2Cl)c1-c1ccc(Cl)cc1 [rimonabant, reference compound] | – | – | – | – | – | – | – | – | – | <10 |
